Activity calls are given as the source filed them. The rule behind the calls is not given here.
What was measured:
[1] = biological target: T1, Dual specificity protein phosphatase 3 (Homo sapiens, UniProt P51452); assay: Inhibition of recombinant vaccina H1-related phosphatase
[2] = biological target: T1, Dual specificity protein phosphatase 3; assay: Inhibition of recombinant vaccina H1-related phosphatase expressed in Escherichia coli by Michaelis-Menten kinetic studies
Outline: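 E. coli-expressed VHR (GST-fusion, thrombin-cleaved, gel-filtered) preincubated 10 min with several fixed inhibitor concentrations in Bis-Tris pH 6.0 buffer with DTT and 5% DMSO; started with pNPP at 0.2–10 Km; initial rates at 404 nm, no-enzyme corrected; Ki and mode by nonlinear fit to competitive, uncompetitive or mixed models, compared by AICc.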

[3] = biological target: T2, Tyrosine-protein phosphatase non-receptor type 7 (Homo sapiens, UniProt P35236); assay: Inhibition of recombinant HePTP
T2 sequence (P35236 whole entry): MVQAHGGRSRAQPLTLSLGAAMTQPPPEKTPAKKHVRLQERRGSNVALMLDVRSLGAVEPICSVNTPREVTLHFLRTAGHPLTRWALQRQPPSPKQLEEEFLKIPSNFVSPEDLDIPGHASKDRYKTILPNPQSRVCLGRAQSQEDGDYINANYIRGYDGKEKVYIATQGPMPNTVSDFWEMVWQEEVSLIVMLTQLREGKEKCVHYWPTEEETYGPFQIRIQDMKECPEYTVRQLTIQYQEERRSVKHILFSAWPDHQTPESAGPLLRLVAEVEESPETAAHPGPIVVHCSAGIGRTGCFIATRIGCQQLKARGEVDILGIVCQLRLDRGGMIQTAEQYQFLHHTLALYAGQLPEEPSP

[4] = biological target: T3, Tyrosine-protein phosphatase non-receptor type 1 (Homo sapiens, UniProt P18031); assay: Inhibition of recombinant PTP1B
T3 sequence (P18031 whole entry): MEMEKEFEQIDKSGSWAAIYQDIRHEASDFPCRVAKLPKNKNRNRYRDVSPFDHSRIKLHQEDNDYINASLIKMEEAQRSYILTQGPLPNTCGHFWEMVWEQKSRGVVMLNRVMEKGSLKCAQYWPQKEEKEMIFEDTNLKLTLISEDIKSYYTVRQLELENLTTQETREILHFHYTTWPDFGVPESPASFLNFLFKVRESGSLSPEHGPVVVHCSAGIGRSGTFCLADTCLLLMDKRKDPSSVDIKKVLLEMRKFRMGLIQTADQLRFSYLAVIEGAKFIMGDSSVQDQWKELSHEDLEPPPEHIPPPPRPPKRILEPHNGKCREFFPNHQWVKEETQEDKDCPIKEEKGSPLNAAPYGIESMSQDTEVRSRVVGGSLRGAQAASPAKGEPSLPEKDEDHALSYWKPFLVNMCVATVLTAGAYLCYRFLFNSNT

HeLa [5] = assay: Antiproliferative activity against human HeLa cells at 20 uM after 24 hrs by Trypan blue assay; assay type: functional
Outline: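 10^5 cells (HeLa in DMEM/10% FCS; primary normal keratinocytes from hysterectomy tissue, trypsin-EDTA dispersed, in K-SFM with EGF, pituitary hormone) treated 24 h with 20 μM inhibitor or DMSO; trypsinized and counted with trypan blue in a counting chamber; cell numbers as percentage of DMSO control; mean ± SD, three independent experiments.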

HeLa [6] = assay: Antiproliferative activity against human HeLa cells at 20 uM after 24 hrs by [3H]thymidine incorporation assay relative to control; assay type: functional
Outline: (§1)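 5×10^4 cells in DMEM complete medium exposed 24 h to 20 μM inhibitor or DMSO vehicle; [3H]thymidine ([…]) added for final 4 h, cells harvested onto glass fiber filters, radioactivity by scintillation counting; expressed relative to DMSO control; mean ± SD of three independent experiments.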

Ca-Ski [7] = assay: Antiproliferative activity against human CaSki cells at 20 uM after 24 hrs by [3H]thymidine incorporation assay relative to control; assay type: functional; outline: as §1
[8] = biological target: T4, Dual specificity protein phosphatase 1 (Homo sapiens, UniProt P28562); assay: Inhibition of recombinant MKP1
T4 sequence (P28562 whole entry): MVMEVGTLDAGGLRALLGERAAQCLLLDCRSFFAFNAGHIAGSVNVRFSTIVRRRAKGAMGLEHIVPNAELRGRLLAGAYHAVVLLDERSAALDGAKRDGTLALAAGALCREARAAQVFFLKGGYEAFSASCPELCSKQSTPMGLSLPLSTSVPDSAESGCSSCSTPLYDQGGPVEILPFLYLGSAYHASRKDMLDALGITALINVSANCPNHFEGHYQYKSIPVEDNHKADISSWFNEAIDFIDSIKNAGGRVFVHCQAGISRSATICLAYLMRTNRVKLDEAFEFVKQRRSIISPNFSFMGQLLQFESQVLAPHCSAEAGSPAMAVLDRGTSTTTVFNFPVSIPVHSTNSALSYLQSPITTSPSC

[9] = biological target: T5, M-phase inducer phosphatase 1 (Homo sapiens, UniProt P30304); assay: Inhibition of recombinant Cdc25a
T5 sequence (P30304 whole entry): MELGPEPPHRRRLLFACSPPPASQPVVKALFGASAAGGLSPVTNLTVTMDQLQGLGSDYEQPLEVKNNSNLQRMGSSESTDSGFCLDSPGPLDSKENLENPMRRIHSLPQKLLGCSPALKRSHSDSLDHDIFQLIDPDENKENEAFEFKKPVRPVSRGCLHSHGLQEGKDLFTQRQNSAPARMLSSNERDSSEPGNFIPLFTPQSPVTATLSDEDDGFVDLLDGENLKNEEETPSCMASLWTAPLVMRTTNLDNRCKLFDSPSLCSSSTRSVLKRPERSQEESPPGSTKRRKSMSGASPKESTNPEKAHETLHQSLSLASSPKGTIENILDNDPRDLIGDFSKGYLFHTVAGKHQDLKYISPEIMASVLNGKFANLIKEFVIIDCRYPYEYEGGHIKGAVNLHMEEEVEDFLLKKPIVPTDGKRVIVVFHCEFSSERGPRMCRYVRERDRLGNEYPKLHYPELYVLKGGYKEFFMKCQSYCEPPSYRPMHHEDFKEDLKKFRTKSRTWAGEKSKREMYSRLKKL

[10] = biological target: T6, Receptor-type tyrosine-protein phosphatase C (Homo sapiens, UniProt P08575); assay: Inhibition of recombinant CD45
T6 sequence (P08575 whole entry): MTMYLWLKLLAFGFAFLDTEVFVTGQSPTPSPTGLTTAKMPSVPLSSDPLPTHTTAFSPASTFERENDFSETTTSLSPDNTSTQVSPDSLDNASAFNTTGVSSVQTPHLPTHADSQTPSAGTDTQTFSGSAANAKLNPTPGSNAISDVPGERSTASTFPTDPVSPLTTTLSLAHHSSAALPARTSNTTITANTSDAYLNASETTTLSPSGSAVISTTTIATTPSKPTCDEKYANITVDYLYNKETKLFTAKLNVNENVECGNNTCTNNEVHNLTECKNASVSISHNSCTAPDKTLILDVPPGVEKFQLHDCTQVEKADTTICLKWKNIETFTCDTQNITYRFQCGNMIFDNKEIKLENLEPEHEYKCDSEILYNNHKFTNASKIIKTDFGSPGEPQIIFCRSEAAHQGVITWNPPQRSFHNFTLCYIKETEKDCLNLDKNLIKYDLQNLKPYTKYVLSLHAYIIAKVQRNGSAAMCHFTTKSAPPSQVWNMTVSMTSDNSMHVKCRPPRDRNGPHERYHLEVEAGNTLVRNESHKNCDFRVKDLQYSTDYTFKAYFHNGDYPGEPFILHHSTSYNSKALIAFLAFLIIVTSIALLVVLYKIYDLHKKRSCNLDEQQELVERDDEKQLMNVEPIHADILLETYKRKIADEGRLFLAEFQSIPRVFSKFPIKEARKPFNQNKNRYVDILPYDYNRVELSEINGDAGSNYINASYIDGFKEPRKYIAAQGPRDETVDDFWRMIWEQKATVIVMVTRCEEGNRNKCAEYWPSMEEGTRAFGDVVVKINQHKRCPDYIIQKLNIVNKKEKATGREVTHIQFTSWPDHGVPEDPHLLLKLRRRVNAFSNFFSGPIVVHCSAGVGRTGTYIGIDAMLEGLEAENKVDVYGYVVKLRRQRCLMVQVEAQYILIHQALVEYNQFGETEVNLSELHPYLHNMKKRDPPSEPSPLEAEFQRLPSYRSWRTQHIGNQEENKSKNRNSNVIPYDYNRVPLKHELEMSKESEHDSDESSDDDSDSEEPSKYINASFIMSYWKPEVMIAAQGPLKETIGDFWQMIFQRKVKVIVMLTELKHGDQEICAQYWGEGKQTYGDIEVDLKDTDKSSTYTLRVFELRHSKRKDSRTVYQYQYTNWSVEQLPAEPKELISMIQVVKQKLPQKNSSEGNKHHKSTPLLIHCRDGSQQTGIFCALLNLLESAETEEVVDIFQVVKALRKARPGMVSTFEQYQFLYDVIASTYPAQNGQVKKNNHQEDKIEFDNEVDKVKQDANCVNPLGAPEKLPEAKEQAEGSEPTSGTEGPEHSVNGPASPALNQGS

HeLa [11] = assay: Induction of apoptosis in human HeLa cells assessed as apoptotic cells at 20 uM after 24 hrs by annexin V/propidium iodide based flow cytometry; assay type: functional, cell-based
Outline: (§2)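 10^5 cells in DMEM/10% FCS incubated 24 h with 20 μM inhibitor or DMSO, trypsinized; half of cells stained with AnnexinV-FITC and propidium iodide, analysed by flow cytometry; live cells taken as AnnexinV- and PI-negative; mean ± SD from three independent experiments.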

Ca-Ski [12] = assay: Induction of apoptosis in human CaSki cells assessed as apoptotic cells at 20 uM after 24 hrs by annexin V/propidium iodide based flow cytometry; assay type: functional, cell-based; outline: as §2

T1 sequence (P51452 whole entry): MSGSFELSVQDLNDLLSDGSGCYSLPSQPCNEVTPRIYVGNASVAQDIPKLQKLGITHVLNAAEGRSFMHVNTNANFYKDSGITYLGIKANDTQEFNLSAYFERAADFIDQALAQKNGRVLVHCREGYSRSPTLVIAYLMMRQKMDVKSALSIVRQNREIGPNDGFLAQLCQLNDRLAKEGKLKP

O=C1/C(=C/c2cn(-c3ccccc3)nc2-c2ccc(S(=O)(=O)N3CCOCC3)cc2)SC(=S)N1CCS(=O)(=O)O
IC50 [1]: 2.4 µM

S=C(Nc1ccc2c(c1)oc1ccccc12)Nc1cccc2ccccc12
Ki [2]: 2.94 µM

O=C1NC(=S)N(c2ccc(F)cc2)C(=O)/C1=C/c1ccc(Br)o1
Ki [2]: 12.1 µM

O=C(/C=C/c1ccc(-c2ccccc2[N+](=O)[O-])o1)Nc1ccc(-c2nc3ccccc3o2)cc1
Ki [2]: 1.76 µM

Cc1ccc(C)n1-c1ccc(SCC(=O)O)cc1
Ki [2]: 2.09 µM

O=C1NC(=O)N(c2cccc(Br)c2)C(=O)/C1=C/c1ccc(-c2ccc(C(=O)O)cc2)o1 (mixture of isomers)
Ki [2]: 16.2 µM

Cc1cc(Br)c(-c2ccc(/C=C3\NC(=S)NC3=O)o2)cc1C
Ki [2]: 3.19 µM

C=CCN1C(=O)/C(=C\C=C\c2ccco2)C(=O)NC1=S (mixture of isomers)
Ki [2]: 15.8 µM

O=C1/C(=C/c2cn(-c3ccccc3)nc2-c2ccc(OCc3ccccc3)cc2)SC(=S)N1CCS(=O)(=O)O
IC50 [3]: 1.5 µM
IC50 [4]: 1.8 µM
Activity (HeLa [5]): Active
Activity (HeLa [6]): <=30%
Activity (Ca-Ski [7]): >50%

O=C1/C(=C/c2cn(-c3ccccc3)nc2-c2ccc(OCc3ccccc3F)cc2)SC(=S)N1CCS(=O)(=O)O
IC50 [8]: 0.52 µM
IC50 [9]: 2.8 µM
IC50 [3]: 0.87 µM
IC50 [10]: 0.5 µM
IC50 [4]: 0.42 µM
Activity (HeLa [5]): >50%
Activity (HeLa [6]): 58%
Activity (Ca-Ski [7]): 74%
Activity (HeLa [11]): inactive
Activity (Ca-Ski [12]): inactive

O=C1C(Cl)=C/C(=N\S(=O)(=O)c2ccc(Cl)cc2)C(Cl)=C1Cl
Ki [2]: 13.4 µM

COc1ccc(-c2nn(-c3ccccc3)cc2/C=C2\SC(=S)N(CCS(=O)(=O)O)C2=O)cc1
IC50 [1]: 1.8 µM

O=C1NC(=S)/C(=C/c2ccc(-c3ccc([N+](=O)[O-])cc3)o2)S1
Ki [2]: 1.86 µM

O=C(/C=C/c1ccco1)/C=C/c1ccc(-c2ccc(Cl)c(Cl)c2)o1
Ki [2]: 15.9 µM

O=C1/C(=C/c2cn(-c3ccccc3)nc2-c2ccc(S(=O)(=O)N3CCCCC3)cc2)SC(=S)N1CCS(=O)(=O)O
IC50 [8]: 2.8 µM
IC50 [9]: > 10 µM
IC50 [3]: 2.4 µM
IC50 [10]: 1.8 µM
IC50 [4]: 2.2 µM
Activity (HeLa [5]): Active
Activity (HeLa [6]): <=30%
Activity (Ca-Ski [7]): >50%

O=C1/C(=C/c2cn(-c3ccccc3)nc2-c2ccc(Cl)cc2)SC(=S)N1CCS(=O)(=O)O
IC50 [1]: 1.8 µM

Cc1ccc(-c2nn(-c3ccccc3)cc2/C=C2\SC(=S)N(CCS(=O)(=O)O)C2=O)cc1
IC50 [1]: 3.1 µM

O=C1/C(=C/c2ccc(-c3cccc(Cl)c3)o2)SC(=S)N1CCS(=O)(=O)O
Ki [2]: 3.13 µM

O=C1c2cccc3c4ccccc4n(c23)C(=O)C1(O)O
Ki [2]: 13.8 µM

COc1ccc(N2C(=O)/C(=C/c3ccc(I)o3)C(=O)NC2=S)cc1 (mixture of isomers)
Ki [2]: 4.44 µM

CCOC(=O)c1[nH]nc2c1C(=O)N(c1ccc(Br)cc1)C2=O
Ki [2]: 2.64 µM

O=C(O)C(Cc1ccccc1)N1C(=O)/C(=C/C=C/c2ccccc2)SC1=S (configuration not stated)
Ki [2]: 2.01 µM

Cc1ccc(C)n1-c1ccc(C(=O)O)c(O)c1
Ki [2]: 12.8 µM

COc1ccc(OC)c2c1C(=O)c1ccccc1C2=O [1,4-DIMETHOXYANTHRAQUINONE]
Ki [2]: 3.07 µM

CC1=C(C#N)c2nc(N)c(C#N)c(C)c2/C1=C/c1ccc(-c2ccc(C(=O)O)c(Cl)c2)o1
Ki [2]: 3.87 µM

O=C(O)c1cccc(-c2ccc(/C=N/Nc3ccc([N+](=O)[O-])cn3)o2)c1
Ki [2]: 13.8 µM

O=C1NC(=S)N(c2cccc(Cl)c2)C(=O)/C1=C\c1ccc[nH]1 (mixture of isomers)
Ki [2]: 3.49 µM

— ChEMBL document CHEMBL1156736, “Multidentate small-molecule inhibitors of vaccinia H1-related (VHR) phosphatase decrease proliferation of cervix cancer cells” (J Med Chem, 2009)
